Laboratory results from article PMC2668958 (Combinatorial chemistry & high throughput screening, 2008).

Columns and labels:
Glucocerebrosidase (GC) [1] = biological target: T1, Glucocerebrosidase (GC) (Homo sapiens, UniProt P04062, R534H); experiment: "blue" GC enzyme kinetic assay, 384-well; format: biochemical; conditions: substrate of "blue" assay, 1.9 nM enzyme
T1 sequence (P04062 40-536 R534H): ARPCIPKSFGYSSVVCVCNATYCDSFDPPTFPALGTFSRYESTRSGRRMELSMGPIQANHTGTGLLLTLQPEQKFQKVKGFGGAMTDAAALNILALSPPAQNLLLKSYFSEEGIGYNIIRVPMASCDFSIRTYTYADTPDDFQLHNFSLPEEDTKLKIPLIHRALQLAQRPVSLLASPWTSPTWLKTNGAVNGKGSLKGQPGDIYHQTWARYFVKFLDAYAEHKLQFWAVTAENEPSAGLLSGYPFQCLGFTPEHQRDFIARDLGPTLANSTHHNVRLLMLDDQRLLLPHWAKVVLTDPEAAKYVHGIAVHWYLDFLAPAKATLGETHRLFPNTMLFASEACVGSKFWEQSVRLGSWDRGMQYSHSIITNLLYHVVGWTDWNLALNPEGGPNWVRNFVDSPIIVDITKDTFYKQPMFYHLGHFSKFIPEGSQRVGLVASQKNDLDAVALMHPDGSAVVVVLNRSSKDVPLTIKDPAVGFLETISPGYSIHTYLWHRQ
Outline: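 384-well format. 1.9 nM GC in pH 5.9 buffer (50 mM citric acid, 176 mM K2HPO4, 0.01% Tween-20, 10 mM sodium taurocholate). Reaction started with 4MU-β-Glc at final 3000–23.4 μM (1:2 series, eight levels), run at RT. Separate plates were stopped with 1 M NaOH/1 M glycine pH 10 at 2, 4, 6, 8, 10 and 12 min and read at 440 nm. Product was quantified from a 4-methylumbelliferone standard curve.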

[2] = CBE solutions in DMSO left at RT for more than a few hours (data not shown)
Glucocerebrosidase (GC) [3] = biological target: T1, Glucocerebrosidase (GC); experiment: Res-β-Glc; format: biochemical
Glucocerebrosidase (GC) [4] = biological target: T1, Glucocerebrosidase (GC); experiment: 4MU-β-Glc; format: biochemical; conditions: read-out: IC50 in the "blue" GC assay; known GC inhibitors; 800 μM 4MU-β-Glc, 1.9 nM enzyme
Glucocerebrosidase (GC) [5] = biological target: T1, Glucocerebrosidase (GC); experiment: "red" GC enzyme kinetic assay, 384-well; format: biochemical; conditions: substrate of "red" assay, 1.9 nM enzyme
Outline: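 Kinetics were run in 384-well plates with 1.9 nM GC in pH 5.9 citrate/K2HPO4 buffer containing 0.01% Tween-20 and 10 mM sodium taurocholate. Res-β-Glc was added at final 100, 60, 40, 20, 10, 5 and 2.5 μM at RT, with no stop step. One plate was read continuously for 610 nm emission at 2 min intervals. Product was converted using a resorufin standard curve in assay buffer.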

[6] = varied substrate concentrations

## Cc1cc(=O)oc2cc(O[C@@H]3O[C@H](CO)[C@@H](O)[C@H](O)[C@H]3O)ccc12 [4MU-β-Glc, 4-methylumbelliferyl β-D-glucopyranoside]
Glucocerebrosidase (GC) [1]
  Vmax: 1.56 pmol/min
Glucocerebrosidase (GC) [1]; [6]
  Km: 768 µM

## O[C@H]1[C@H](O)[C@@H](O)[C@@H]2O[C@@H]2[C@@H]1O [CBE, Conduritol β-epoxide]
[2]
  shift of IC50 value: 2- to 10 fold
Glucocerebrosidase (GC) [3]; read-out: IC50 in the "red" GC assay, known GC inhibitors, 30 μM Res-β-Glc, 1.9 nM enzyme
  IC50: 13 µM
Glucocerebrosidase (GC) [4]
  IC50: 15.4 µM

## N.N.[Cl][Pt][Cl] [Cisplatin]
Glucocerebrosidase (GC) [3]; neat samples of primary hits, "red" GC enzyme assay
  GC inhibitory activity on hit confirmation: inactive

## O=c1ccc2nc3ccc(O[C@@H]4O[C@H](CO)[C@@H](O)[C@H](O)[C@H]4O)cc3oc-2c1 [Res-β-Glc, Resorufin β-D-glucopyranoside]
Glucocerebrosidase (GC) [5]
  Vmax: 7.11 pmol/min
Glucocerebrosidase (GC) [5]; [6]
  Km: 33 µM

## CN[C@@H](C)[C@H](O)c1ccccc1 [compound 1, (-)-Ephedrine hemisulfate]
Glucocerebrosidase (GC) [3]
  IC50: 0.79 µM

## O=C(/C=C/c1ccc(O)cc1)c1ccc(O)cc1O [compound 2, Isoliquiritigenin]
Glucocerebrosidase (GC) [3]
  IC50: 2.57 µM

## CC[N+](CC)(CC)CCOc1cccc(OCC[N+](CC)(CC)CC)c1OCC[N+](CC)(CC)CC [compound 3, Gallamine triethiodide]
Glucocerebrosidase (GC) [3]
  IC50: 3.59 µM

## C[N+]1(C)CCN(c2ccccc2)CC1 [compound 6, 1,1-Dimethyl-4-phenyl-piperazinium iodide]
Glucocerebrosidase (GC) [3]
  IC50: 6.8 µM

## O=c1c2ccccc2[se]n1-c1ccccc1 [compound 10, Ebselen]
Glucocerebrosidase (GC) [3]
  IC50: 0.63 µM
